Results on 18 molecules are retold here after PMC3983348 (Journal of Medicinal Chemistry, 2014).

pIC50: −log10 of the molar value. Like-named read-outs stand apart in the source and are kept apart here.

For experiment [1], the system named is panel of 60 different human cancer cell lines. Nature of the experiment: NCI-60 five-dose assay, mean graph midpoint. Format: cell-based. The following applies: mean graph midpoint of growth inhibition, five-dose assay 10^–8 to 10^–4 M.
Experiment [2] addresses T1, recombinant Top1 (Homo sapiens, UniProt P11387).
T1 sequence (P11387 1-765): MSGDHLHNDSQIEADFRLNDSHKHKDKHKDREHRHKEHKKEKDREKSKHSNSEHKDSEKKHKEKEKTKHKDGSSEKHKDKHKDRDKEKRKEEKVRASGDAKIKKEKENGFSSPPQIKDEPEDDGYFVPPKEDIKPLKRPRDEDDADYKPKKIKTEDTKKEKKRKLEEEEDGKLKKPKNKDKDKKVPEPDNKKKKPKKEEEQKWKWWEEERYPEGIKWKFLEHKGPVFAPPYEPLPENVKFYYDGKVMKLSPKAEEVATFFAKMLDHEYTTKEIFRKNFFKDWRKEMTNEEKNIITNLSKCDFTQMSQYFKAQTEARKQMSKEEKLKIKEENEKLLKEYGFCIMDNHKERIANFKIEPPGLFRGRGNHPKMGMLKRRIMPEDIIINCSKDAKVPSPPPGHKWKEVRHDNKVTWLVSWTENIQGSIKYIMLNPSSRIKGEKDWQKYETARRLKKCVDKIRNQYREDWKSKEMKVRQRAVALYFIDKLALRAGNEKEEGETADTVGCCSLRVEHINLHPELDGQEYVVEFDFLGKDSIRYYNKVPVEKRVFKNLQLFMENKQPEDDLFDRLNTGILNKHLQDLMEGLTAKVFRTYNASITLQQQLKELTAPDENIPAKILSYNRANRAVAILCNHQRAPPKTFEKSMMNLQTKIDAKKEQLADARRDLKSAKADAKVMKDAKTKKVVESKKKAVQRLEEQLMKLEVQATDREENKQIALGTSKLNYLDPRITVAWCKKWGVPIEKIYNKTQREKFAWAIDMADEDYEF
The experiment is described as follows: Top1-mediated DNA cleavage assay. The following applies: compound-induced DNA cleavage, score based on the activity of 1 μM camptothecin. In kind it is biochemical.

The subject of experiment [3] is melanoma, UACC-62. Nature of the experiment: NCI-60 five-dose assay, UACC-62. Format: cell-based. The following applies: Homo sapiens, UACC-62, read-out: cytotoxicity GI50, melanoma, UACC-62. The procedure, abridged: (§1)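 Run in the National Cancer Institute's NCI-60 human cancer cell panel. Test compounds were first screened in a one-dose assay at 10–5 M, reading growth percent relative to vehicle-treated control.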

In experiment [4] the target is recombinant TDP1 (Homo sapiens, UniProt Q9NUW8). The experiment is described as follows: Gel-based assay measuring the inhibition of recombinant TDP1. In kind it is biochemical. Summed up:
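Gel assay: a 5′-[32P]-labeled single-stranded DNA oligonucleotide with a 3′-phosphotyrosine (N14Y) was incubated with 5 pM recombinant TDP1 and test compound for 15 min at room temperature. Samples were run on 16% denaturing PAGE and quantified by phosphorimager densitometry.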

For experiment [5], the system named is renal, SN12C. The experiment is described as follows: NCI-60 five-dose assay, SN12C. In kind it is cell-based. The following applies: Homo sapiens, read-out: cytotoxicity GI50, renal, SN12C. Summed up: as §1
Setting [6] is: read-out: TDP1 inhibition, score according to IC50.

One may read the GI50 as the concentration that inhibits growth by half.

recombinant TDP1, sequence (Q9NUW8 whole entry): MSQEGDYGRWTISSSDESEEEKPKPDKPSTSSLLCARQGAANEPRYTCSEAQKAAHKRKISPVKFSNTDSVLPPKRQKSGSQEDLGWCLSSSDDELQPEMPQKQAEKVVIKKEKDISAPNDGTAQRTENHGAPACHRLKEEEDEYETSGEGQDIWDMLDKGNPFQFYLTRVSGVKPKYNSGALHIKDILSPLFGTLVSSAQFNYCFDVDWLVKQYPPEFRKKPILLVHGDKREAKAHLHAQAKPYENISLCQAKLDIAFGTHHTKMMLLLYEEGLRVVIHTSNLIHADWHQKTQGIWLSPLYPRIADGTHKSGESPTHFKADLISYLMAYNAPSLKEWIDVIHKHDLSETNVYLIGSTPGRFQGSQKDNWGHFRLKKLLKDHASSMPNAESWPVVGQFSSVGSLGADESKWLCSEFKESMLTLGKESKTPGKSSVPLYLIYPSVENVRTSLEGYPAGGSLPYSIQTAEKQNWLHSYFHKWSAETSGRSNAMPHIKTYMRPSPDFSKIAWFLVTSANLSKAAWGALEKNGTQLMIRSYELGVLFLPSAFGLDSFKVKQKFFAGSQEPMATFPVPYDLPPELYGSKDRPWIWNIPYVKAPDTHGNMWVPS

Molecule `COc1cc2c3c(n(CC(O)CO)c(=O)c2cc1OC)-c1cc2c(cc1C3=O)OCO2` (stereo not drawn) [Compound 52, (2′RS)-5,6-Dihydro-6-(2′,3′-dihydroxypropyl)-2,3-dimethoxy-8,9-methylenedioxy-5,11-dioxo-11H-indeno[1,2-c]isoquinoline] displayed an MGM in experiment [1] of 0.065 ± 0.011 µM. Also, the Top1 cleavage result in experiment [2] is given as “++++”.
For `COc1cc2c3c(n(C[C@H](O)CO)c(=O)c2cc1OC)-c1cc2c(cc1C3=O)OCO2` [Compound 53, (2′S)-5,6-Dihydro-6-(2′,3′-dihydroxypropyl)-2,3-dimethoxy-8,9-methylenedioxy-5,11-dioxo-11H-indeno[1,2-c]isoquinoline] the same measures were 0.049 ± 0.003 µM and “++++”.
In experiment [1], `COc1cc2c3c(n(C[C@@H](O)CO)c(=O)c2cc1OC)-c1cc2c(cc1C3=O)OCO2` [Compound 54, (2′R)-5,6-Dihydro-6-(2′,3′-dihydroxypropyl)-2,3-dimethoxy-8,9-methylenedioxy-5,11-dioxo-11H-indeno[1,2-c]isoquinoline] displayed an MGM of 0.166 ± 0.005 µM. Also, the GI50 in experiment [3] came out at 0.025 µM. In experiment [2], the Top1 cleavage entry is given as “++++”.
For the molecule `COc1cc2c3c(n(C[C@@H](O)[C@H](O)[C@H](O)CO)c(=O)c2cc1OC)-c1cc2c(cc1C3=O)OCO2` [Compound 55, (2′R,3′S,4′R)-5,6-Dihydro-6-(2′,3′,4′,5′-tetrahydroxypentyl)-2,3-dimethoxy-8,9-methylenedioxy-5,11-dioxo-11H-indeno[1,2-c]isoquinoline], in experiment [1], the MGM was 5.62 ± 0.18 µM. The Top1 cleavage entry in experiment [2] was “+++ (+++, between 75% and 95% activity)”.
The molecule `COc1cc2c3c(n(C[C@H](O)[C@H](O)[C@H](O)CO)c(=O)c2cc1OC)-c1cc2c(cc1C3=O)OCO2` [Compound 56, (2′S,3′S,4′R)-5,6-Dihydro-6-(2′,3′,4′,5′-tetrahydroxypentyl)-2,3-dimethoxy-8,9-methylenedioxy-5,11-dioxo-11H-indeno[1,2-c]isoquinoline] gave an MGM in experiment [1] of 1.43 ± 0.44 µM. Moreover, the pIC50 in experiment [4] (setting [6]) was 3.95 to 4.43.
`COc1cc2c3c(n(C[C@@H](O)[C@@H](O)[C@H](O)CO)c(=O)c2cc1OC)-c1cc2c(cc1C3=O)OCO2` [Compound 57, (2′R,3′R,4′R)-5,6-Dihydro-6-(2′,3′,4′,5′-tetrahydroxypentyl)-2,3-dimethoxy-8,9-methylenedioxy-5,11-dioxo-11H-indeno[1,2-c]isoquinoline]: in experiment [1], the MGM is 2.94 ± 0.52 µM. Moreover, the Top1 cleavage result in experiment [2] is on record as “++++”.
Turning to `COc1cc2c3c(n(C[C@H](O)[C@@H](O)[C@@H](O)[C@H](O)CO)c(=O)c2cc1OC)-c1cc2c(cc1C3=O)OCO2` [Compound 59, (2′S,3′R,4′S,5′R)-5,6-Dihydro-6-(2′,3′,4′,5′,6′-pentahydroxyhexyl)-2,3-dimethoxy-8,9-methylenedioxy-5,11-dioxo-11H-indeno[1,2-c]isoquinoline], in experiment [4] (setting [6]), the pIC50 is 3.95 to 4.43. Further, the Top1 cleavage result in experiment [2] was “++ (++, between 50% and 75% activity)”.
For the molecule `COc1cc2c3c(n(C[C@H](O)[C@@H](O)[C@H](O)[C@H](O)CO)c(=O)c2cc1OC)-c1cc2c(cc1C3=O)OCO2` [Compound 60, (2′S,3′R,4′R,5′R)-5,6-Dihydro-6-(2′,3′,4′,5′,6′-pentahydroxyhexyl)-2,3-dimethoxy-8,9-methylenedioxy-5,11-dioxo-11H-indeno[1,2-c]isoquinolone], in experiment [2], the Top1 cleavage entry is “+++ (+++, between 75% and 95% activity)”.
In the case of `COc1cc2c3c(n(C[C@@H](O)[C@@H](O)[C@H](O)[C@H](O)CO)c(=O)c2cc1OC)-c1cc2c(cc1C3=O)OCO2` [Compound 61, (2′R,3′R,4′R,5′R)-5,6-Dihydro-6-(2′,3′,4′,5′,6′-pentahydroxyhexyl)-2,3-dimethoxy-8,9-methylenedioxy-5,11-dioxo-11H-indeno[1,2-c]isoquinoline], the Top1 cleavage result in experiment [2] is on record as “++++”.
Consider `COc1cc2c3c(n(C[C@@H]4O[C@H](CO)[C@@H](O)[C@H](O)[C@H]4O)c(=O)c2cc1OC)-c1cc2c(cc1C3=O)OCO2` [Compound 62], for which the pIC50 in experiment [4] (read-out: TDP1 IC50) is not above 4.92; in experiment [4] (setting [6]), 3.95 to 4.43. Further, the Top1 cleavage result in experiment [2] is “++ (++, between 50% and 75% activity)”.
In turn, `O=C1c2ccccc2-c2c1c1ccc([N+](=O)[O-])cc1c(=O)n2CC(O)CO` (stereo not drawn) [Compound 63, (2′RS)-5,6-Dihydro-6-(2′,3′-dihydroxypropyl)-3-nitro-5,11-dioxo-11H-indeno[1,2-c]isoquinoline] yielded an MGM in experiment [1] of 0.389 ± 0.013 µM. Besides, in experiment [2], the Top1 cleavage entry is “+++ (+++, between 75% and 95% activity)”.
`O=C1c2ccccc2-c2c1c1ccc([N+](=O)[O-])cc1c(=O)n2C[C@@H](O)CO` [Compound 64, (2′R)-5,6-Dihydro-6-(2′,3′-dihydroxypropyl)-3-nitro-5,11-dioxo-11H-indeno[1,2-c]isoquinoline] displayed an MGM in experiment [1] of 0.332 ± 0.022 µM. Besides, the Top1 cleavage result in experiment [2] is “+++ (+++, between 75% and 95% activity)”.
`O=C1c2ccccc2-c2c1c1ccc([N+](=O)[O-])cc1c(=O)n2C[C@@H](O)[C@H](O)[C@H](O)CO` [Compound 65, (2′R,3′S,4′R)-5,6-Dihydro-6-(2′,3′,4′,5′-tetrahydroxypentyl)-3-nitro-5,11-dioxo-11H-indeno[1,2-c]isoquinoline] gave an MGM in experiment [1] of 1.58 µM. The pIC50 in experiment [4] (setting [6]) was 3.95 to 4.43. The GI50 in experiment [5] amounted to 2.69 µM. For the same molecule, the Top1 cleavage entry in experiment [2] is “++++”.
In the case of `O=C1c2ccccc2-c2c1c1ccc([N+](=O)[O-])cc1c(=O)n2C[C@H](O)[C@H](O)[C@H](O)CO` [Compound 66, (2′S,3′S,4′R)-5,6-Dihydro-6-(2′,3′,4′,5′-tetrahydroxypentyl)-3-nitro-5,11-dioxo-11H-indeno[1,2-c]isoquinoline], the MGM in experiment [1] worked out at 0.508 ± 0.041 µM. Also, the Top1 cleavage result in experiment [2] is on record as “++++(+)”.
Regarding `O=C1c2ccccc2-c2c1c1ccc([N+](=O)[O-])cc1c(=O)n2C[C@@H](O)[C@@H](O)[C@H](O)CO` [Compound 67, (2′R,3′R,4′R)-5,6-Dihydro-6-(2′,3′,4′,5′-tetrahydroxypentyl)-3-nitro-5,11-dioxo-11H-indeno[1,2-c]isoquinoline], the MGM in experiment [1] is 1.66 µM. In addition, in experiment [4] (setting [6]), the pIC50 is 4.43 to 4.92. The Top1 cleavage result in experiment [2] is recorded as “++++”.
As for `O=C1c2ccccc2-c2c1c1ccc([N+](=O)[O-])cc1c(=O)n2C[C@H](O)[C@@H](O)[C@H](O)CO` [Compound 68, (2′S,3′R,4′R)-5,6-Dihydro-6-(2′,3′,4′,5′-tetrahydroxypentyl)-3-nitro-5,11-dioxo-11H-indeno[1,2-c]isoquinoline], the MGM in experiment [1] is 0.372 ± 0.024 µM. Besides, the pIC50 in experiment [4] (setting [6]) is 3.95 to 4.43. Moreover, the Top1 cleavage result in experiment [2] is given as “++++(+)”.
The molecule `O=C1c2ccccc2-c2c1c1ccc([N+](=O)[O-])cc1c(=O)n2C[C@@H](O)[C@@H](O)[C@H](O)[C@H](O)CO` [Compound 70, (2′R,3′R,4′R,5′R)-5,6-Dihydro-6-(2′,3′,4′,5′,6′-pentahydroxyhexyl)-3-nitro-5,11-dioxo-11H-indeno[1,2-c]isoquinoline] returned an MGM in experiment [1] of 16.6 µM. In experiment [4] (setting [6]), the pIC50 is 3.95 to 4.43. Besides, the Top1 cleavage entry in experiment [2] is on record as “++++”.
With `O=C1c2ccccc2-c2c1c1ccc([N+](=O)[O-])cc1c(=O)n2C[C@@H]1O[C@H](CO)[C@@H](O)[C@H](O)[C@H]1O` [Compound 71], the figures for the pIC50 in experiment [4] and in experiment [4] (setting [6]) were not above 4.92 and 4.43 to 4.92, respectively. In experiment [2], the Top1 cleavage result is “++ (++, between 50% and 75% activity)”.
